Data taken from ChEMBL document CHEMBL1151756, “Design, synthesis, and biological evaluation of N-carboxyphenylpyrrole derivatives as potent HIV fusion inhibitors targeting gp41” (J Med Chem, 2008).
The source made the active and inactive calls. No cut-off for these calls is given here.

Legend:
[1] = Selectivity index, ratio of CC50 for human MT2 cells to EC50 for HIV1 3B; format: toxicity, cell-based; conditions: read-out: Ratio CC50/EC50
[2] = test system: MT2; experiment: Cytotoxicity against human MT2 cells after 4 days by XTT assay; format: cell-based; conditions: mt2, 96 h
Method in brief: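 XTT assay: MT-2 cells (5 × 10⁵/mL) incubated with compound at graded concentrations at 37 °C for 4 days. XTT (1 mg/mL) containing 0.02 μM PMS then added, and A450 read after 4 h. CC50 calculated.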

[3] = Inhibition of HIV1 3B gp41 six-helix bundle formation after 30 mins by sandwich ELISA
[4] = test system: Human immunodeficiency virus 1; experiment: Antiviral activity against HIV1 3B in human MT2 cells assessed as inhibition of p24 antigen level after 4 days by ELISA; format: functional, organism-based; conditions: Human immunodeficiency virus 1, 3B, MT2, 96 h
Method in brief: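 Medium then replaced without compound. Day 4 post-infection, supernatants lysed with 5% Triton X-100; p24 measured by sandwich ELISA with HIVIG capture, anti-p24 mAb, TMB, A450, and a recombinant p24 standard curve. Triplicates; EC50 calculated from percent inhibition.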

[5] = test system: Human immunodeficiency virus 1; experiment: Antiviral activity against HIV1 3B in human MT2 cells assessed as reduction of virus-induced cytopathogenicity; format: functional, organism-based

Compound | selectivity ratio [1] | CC50 [2] [µM] | IC50 [3] [µM] | EC50 [4] [µM] | Activity [5]
O=C(O)c1ccc(-c2noc(CCl)n2)cc1 | 16.4 | 64 | > 420 | 3.91 | –
Cc1ccc(C)n1-c1ccc(Cl)c(C(=O)O)c1 | 139 | 211 | 78.7 | 1.52 | –
COC(=O)c1ccc(N2C(=O)C=CC2=O)cc1O | 1.68 | 66.2 | 101 | 39.4 | –
COC(=O)c1ccc(-c2noc(CCl)n2)cc1 | 0.34 | 14.2 | > 395 | 41.4 | –
O=C(O)c1ccc(-c2noc(C(F)(F)F)n2)cc1 | 26.9 | 82.2 | 224 | 3.06 | –
O=C(O)c1ccc(N2C(=O)C=CC2=O)cc1 | > 1.95 | > 400 | > 1000 | 205 | –
CCOC(=O)c1ccc(-c2noc(CO)n2)cc1 | 1.03 | 385 | 178 | 373 | –
O=C(O)c1cc(-n2cccc2)ccc1Cl | – | 336 | 58.7 | – | –
Cc1ccc(C)n1-c1ccc(O)c(C(=O)O)c1 | – | 133 | 37.4 | 0.69 | Active
O=C(O)c1cc(-n2cccc2)ccc1O | – | – | 48.7 | 9.66 | –
COC(=O)c1ccc(-n2c(C)ccc2C)cc1O | 1.5 | 88.9 | 287 | 59.1 | –
COC(=O)c1ccc(-c2noc(CSC#N)n2)cc1 | 3.99 | 43.7 | 171 | 11 | –
O=C(O)c1ccc(N2C(=O)C=CC2=O)cc1O | – | > 400 | > 1000 | > 400 | –
COC(=O)c1ccc(-c2noc(CBr)n2)cc1 | 0.37 | 32.7 | > 337 | 88 | –
O=C(O)c1ccc(-n2cccc2)cc1 | – | – | 129 | 69.2 | –
O=C(O)Cc1ccc(-n2cccc2)cc1 | – | – | – | 371 | –
O=C1CSC(=S)N1c1cccc(C(F)(F)F)c1 | 0.74 | 85.4 | > 1000 | 116 | –
COc1ccc(N2C(=O)CSC2=S)cc1 | 1.41 | 89.6 | > 1000 | 63.4 | –
Cc1ccc(C)n1-c1ccc(CC(=O)O)cc1 | 97.1 | 204 | 225 | 2.1 | –
O=C(O)c1cc(N2C(=O)CSC2=S)ccc1Cl | 0.87 | 155 | > 1000 | 179 | –

Compound | selectivity ratio [1] | CC50 [2] [µM] | IC50 [3] [µM] | EC50 [4] [µM] | Activity [5]
Cc1ccc(C)n1-c1ccc(C(=O)O)cc1 | 0.78 | 136 | 189 | 174 | –
O=C(O)c1cccc(N2C(=O)CSC2=S)c1 | 0.81 | 165 | > 1000 | 204 | –
COC(=O)c1ccc(-n2cccc2)cc1O | 10.7 | 379 | – | 35.4 | –
O=C(O)c1ccc(-c2noc(CBr)n2)cc1 | 0.64 | 81.9 | > 353 | 127 | –
Cc1ccc(C)n1-c1ccc(S(N)(=O)=O)cc1 | 1.18 | 117 | 182 | 99.1 | –
O=C(O)c1cccc(-n2cccc2)c1 | 6.74 | 302 | 211 | 44.8 | –
O=C(O)c1cccc(-c2noc(C(F)(F)F)n2)c1 | – | > 400 | > 1000 | > 400 | –
Cc1ccc(C)n1-c1cccc(-c2nnn[nH]2)c1 | 32.4 | 249 | 25.6 | 7.7 | –
O=C(O)c1ccc(N2C(=O)CSC2=S)cc1 | 0.56 | 143 | > 1000 | 258 | –
O=C(O)c1cccc(-c2noc(CCl)n2)c1 | 1.12 | 64.9 | 346 | 57.7 | –
O=C(O)c1ccc(-n2cccc2)cc1O | 5.42 | 443 | 70.8 | 81.7 | –
O=C(O)c1ccc(-c2noc(CO)n2)cc1 | 2.98 | 455 | 26.4 | 153 | –
O=C(O)c1cc(N2C(=O)CSC2=S)ccc1O | 0.92 | 152 | > 1000 | 166 | –
c1cc(-c2nnn[nH]2)cc(-n2cccc2)c1 | 10.6 | 436 | 226 | 41 | –
O=C(O)c1ccc(Cn2cccc2)cc1 | – | – | 157 | 63.9 | –
Cc1ccc(C)n1-c1cccc(C(=O)O)c1 | 7.49 | 88.4 | 42.2 | 11.8 | –
N#CSCc1nc(-c2ccc(C(=O)O)cc2)no1 | 5.64 | 383 | 178 | 68 | –
Cc1ccc(C)n1-c1ccc(Cl)cc1C(=O)O | – | – | 60.3 | 8.56 | –
Nc1nnc(-c2ccc(C(=O)O)cc2)s1 | – | > 400 | > 1000 | > 400 | –
O=C1CSC(=S)N1c1ccc(O)cc1 | 2.38 | 84.9 | > 1000 | 35.7 | –
